In ChEMBL document CHEMBL1154858, “Synthesis, in vitro antibacterial and antifungal evaluations of new alpha-hydroxyphosphonate and new alpha-acetoxyphosphonate derivatives of tetrazolo [1, 5-a] quinoline” (2010):
In brackets after ≈: the same amount, converted by molar mass.

Assays:
Type in all cases: functional
[1] = test system: Aspergillus niger; assay: Antifungal activity against Aspergillus niger NCIM 545 after 48 hrs by agar cup plate method
Summary of the method: (§1)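 Fungal zone-of-inhibition test in Czapek Dox medium by the agar cup method, with compounds dissolved in DMF and griseofulvin in DMF as the reference. Plates were incubated at 28 ± 0.5 °C for 48 h. Activity was taken as the diameter of the zone of inhibited growth around the cup.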

[2] = test system: Aspergillus niger; assay: Antifungal activity against Aspergillus niger NCIM 545 after 24 hrs by cup plate method; conditions: NCIM 545, 24 h
Summary of the method: (§2)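 Cup-plate MIC on Mueller Hinton agar plates containing the compound at 0 (control), 1, 2, 3, 5, 10, 15, 20, 30 and 40 (unit unclear), with compounds dissolved in DMF. Plates were read after 24 h and incubated further up to 72 h where needed. MIC is the lowest concentration giving no visible macroscopic growth.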

[3] = test system: Bacillus subtilis; assay: Antibacterial activity against Bacillus subtilis NCIM 2250 after 24 hrs by cup plate method; conditions: NCIM 2250, 24 h; summary of the method: as §2
[4] = test system: Bacillus subtilis; assay: Antibacterial activity against Bacillus subtilis NCIM 2250 after 48 hrs by agar cup plate method
Summary of the method: (§3)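 Agar cup plate zone-of-inhibition assay on Mueller Hinton agar, with compounds dissolved in DMF and streptomycin in DMF as the reference. Plates were incubated at 37 ± 0.5 °C for 48 h. Inhibition was scored as the diameter of the growth-free zone around the cup.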

[5] = test system: Candida albicans; assay: Antifungal activity against Candida albicans MTCC 277 after 24 hrs by cup plate method; conditions: MTCC 277, 24 h; summary of the method: as §2
[6] = test system: Candida albicans; assay: Antifungal activity against Candida albicans MTCC 277 after 48 hrs by agar cup plate method; summary of the method: as §1
[7] = test system: Escherichia coli; assay: Antibacterial activity against Escherichia coli ATCC 25922 after 48 hrs by agar cup plate method; summary of the method: as §3
[8] = test system: Escherichia coli; assay: Antibacterial activity against Escherichia coli ATCC 25922 after 24 hrs by cup plate method; conditions: ATCC 25922, 24 h; summary of the method: as §2

SMILES	diameter of the inhibition zone (DIZ) [1]	MIC [2]	MIC [3]	diameter of the inhibition zone (DIZ) [4]	MIC [5]	diameter of the inhibition zone (DIZ) [6]	diameter of the inhibition zone (DIZ) [7]	MIC [8]
CCOP(=O)(OCC)C(OC(C)=O)c1cc2cccc(CC)c2n2nnnc12 (stereo unspecified)	13.5 mm	15 µg/mL (≈ 36.9 µM)	10 µg/mL (≈ 24.6 µM)	15.1 mm	10 µg/mL (≈ 24.6 µM)	12.1 mm	14.2 mm	10 µg/mL (≈ 24.6 µM)
CCOP(=O)(OCC)C(O)c1cc2cccc(C)c2n2nnnc12 (stereo unspecified)	13.1 mm	15 µg/mL (≈ 42.8 µM)	10 µg/mL (≈ 28.5 µM)	12.3 mm	10 µg/mL (≈ 28.5 µM)	13 mm	13.7 mm	25 µg/mL (≈ 71.4 µM)
CCOP(=O)(OCC)C(O)c1cc2cccc(OC)c2n2nnnc12 (stereo unspecified)	11.5 mm	15 µg/mL (≈ 40.9 µM)	10 µg/mL (≈ 27.3 µM)	12.5 mm	15 µg/mL (≈ 40.9 µM)	13.8 mm	13.3 mm	15 µg/mL (≈ 40.9 µM)
CCOc1ccc2c(c1)cc(C(O)P(=O)(OCC)OCC)c1nnnn12 (stereo unspecified)	12.8 mm	15 µg/mL (≈ 39.4 µM)	10 µg/mL (≈ 26.3 µM)	15.4 mm	10 µg/mL (≈ 26.3 µM)	13.8 mm	13.5 mm	15 µg/mL (≈ 39.4 µM)
CCOP(=O)(OCC)C(OC(C)=O)c1cc2cccc(OC)c2n2nnnc12 (stereo unspecified)	13.4 mm	15 µg/mL (≈ 36.7 µM)	15 µg/mL (≈ 36.7 µM)	11.4 mm	15 µg/mL (≈ 36.7 µM)	12.1 mm	13.9 mm	25 µg/mL (≈ 61.2 µM)
COC1=CC(=O)C[C@@H](C)[C@]12Oc1c(Cl)c(OC)cc(OC)c1C2=O [GRISEOFULVIN]	16.5 mm	5 µg/mL (≈ 14.2 µM)			5 µg/mL (≈ 14.2 µM)	16.4 mm		
CCOP(=O)(OCC)C(O)c1cc2cccc(CC)c2n2nnnc12 (stereo unspecified)	14.2 mm	10 µg/mL (≈ 27.4 µM)	10 µg/mL (≈ 27.4 µM)	14.5 mm	10 µg/mL (≈ 27.4 µM)	13.4 mm	16.2 mm	20 µg/mL (≈ 54.9 µM)
CCOP(=O)(OCC)C(O)c1cc2ccc(OC)cc2n2nnnc12 (stereo unspecified)	14.4 mm	10 µg/mL (≈ 27.3 µM)	10 µg/mL (≈ 27.3 µM)	12 mm	10 µg/mL (≈ 27.3 µM)	13.4 mm	13.6 mm	15 µg/mL (≈ 40.9 µM)
CCOP(=O)(OCC)C(O)c1cc2ccccc2n2nnnc12 (stereo unspecified)	12.1 mm	15 µg/mL (≈ 44.6 µM)	10 µg/mL (≈ 29.7 µM)	12 mm	10 µg/mL (≈ 29.7 µM)	13.6 mm	13.4 mm	20 µg/mL (≈ 59.5 µM)
CCOP(=O)(OCC)C(O)c1cc2cc(C)ccc2n2nnnc12 (stereo unspecified)	14.2 mm	10 µg/mL (≈ 28.5 µM)	10 µg/mL (≈ 28.5 µM)	15.2 mm	10 µg/mL (≈ 28.5 µM)	13.2 mm	15 mm	10 µg/mL (≈ 28.5 µM)
